Laboratory results taken from ChEMBL document CHEMBL1765056, “Cytotoxic oleanane-type saponins from Albizia inundata” (J Nat Prod, 2011).
The source made the active and inactive calls. No cut-off for these calls is given here.

Legend:
Type in all cases: functional, cell-based
B16-F10 [1] = test: Cytotoxicity against mouse B16F10 cells harboring BRAF […] mutation assessed as membrane disintegration by phase contrast microscopy
Procedure, shortened: (§1)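 Cells treated with increasing concentrations of saponins, then examined by phase-contrast microscopy for membrane disintegration.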

SK-MEL-28 [2] = test: Cytotoxicity against human SK-MEL-28 cells harboring BRAF […]/PTEN mutation assessed as membrane disintegration by phase contrast microscopy; procedure, shortened: as §1
JMAR = test: Cytotoxicity against human JMAR cells assessed as membrane disintegration by phase contrast microscopy; procedure, shortened: as §1
Homo sapiens = organism: Homo sapiens; test: Cytotoxicity against human MDA1986 cells assessed as membrane disintegration by phase contrast microscopy; procedure, shortened: as §1
B16-F10 [3] = test: Cytotoxicity against mouse B16F10 cells harboring BRAF […] mutation assessed as cell viability by MTS assay
Procedure, shortened: (§2)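 Pure compounds tested at five concentrations from 50 nM to 20 uM. Readout is MTS viability, with IC50 derived per cell line. JMAR and MDA1986 are head and neck squamous carcinoma lines. B16F10 is a murine melanoma line and SKMEL28 a human melanoma line, both BRAF V600E; SKMEL28 also carries a PTEN mutation.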

SK-MEL-28 [4] = test: Cytotoxicity against human SK-MEL-28 cells harboring BRAF […]/PTEN mutation assessed as cell viability by MTS assay; procedure, shortened: as §2
[5] = Cytotoxicity against human JMAR cells assessed as cell viability by MTS assay; procedure, shortened: as §2
[6] = Cytotoxicity against human MDA1986 cells assessed as cell viability by MTS assay; procedure, shortened: as §2

| Structure (SMILES) | Activity (B16-F10 [1]) | Activity (SK-MEL-28 [2]) | Activity (JMAR) | Activity (Homo sapiens) | IC50 (B16-F10 [3]) [µM] | IC50 (SK-MEL-28 [4]) [µM] | IC50 [5] [µM] | IC50 [6] [µM] |
| --- | --- | --- | --- | --- | --- | --- | --- | --- |
| CC(=O)N[C@H]1[C@H](O[C@H]2CC[C@]3(C)[C@H]4CC=C5[C@@H]6CC(C)(C)CC[C@]6(C(=O)O)CC[C@@]5(C)[C@]4(C)CC[C@H]3C2(C)C)O[C@H](CO[C@@H]2OC[C@H](O)[C@H](O)[C@H]2O)[C@@H](O)[C@@H]1O | inactive | inactive | inactive | inactive | 4.7 | 12.4 | 8.7 | 7.3 |
| CC1(C)CC[C@]2(C(=O)O)CC[C@]3(C)C(=CC[C@@H]4[C@@]5(C)CC[C@H](O[C@@H]6O[C@H](CO)[C@@H](O)[C@H](O)[C@H]6O[C@@H]6O[C@H](CO)[C@@H](O)[C@H](O)[C@H]6O)C(C)(C)[C@@H]5CC[C@]43C)[C@@H]2C1 [ACUTOSIDE A] | – | – | – | – | > 20 | > 20 | > 20 | > 20 |
| CC(=O)N[C@H]1[C@H](O[C@H]2CC[C@]3(C)[C@H]4CC=C5[C@@H]6CC(C)(C)CC[C@]6(C(=O)O)[C@H](O)C[C@@]5(C)[C@]4(C)CC[C@H]3C2(C)C)O[C@H](CO[C@@H]2OC[C@H](O)[C@H](O)[C@H]2O)[C@@H](O)[C@@H]1O | inactive | inactive | inactive | inactive | 5.1 | 9.2 | 2.8 | 1.8 |
| CC1(C)CC[C@]2(C(=O)O)[C@H](O)C[C@]3(C)C(=CC[C@@H]4[C@@]5(C)CC[C@H](O[C@@H]6O[C@H](CO[C@@H]7OC[C@H](O)[C@H](O)[C@H]7O[C@@H]7OC[C@H](O)[C@H](O)[C@H]7O)[C@@H](O)[C@H](O)[C@H]6O[C@@H]6O[C@H](CO)[C@@H](O)[C@H](O)[C@H]6O)C(C)(C)[C@@H]5CC[C@]43C)[C@@H]2C1 | – | – | – | – | > 20 | > 20 | > 20 | > 20 |
| CC1(C)CC[C@]2(C(=O)O)CC[C@]3(C)C(=CC[C@@H]4[C@@]5(C)CC[C@H](O[C@@H]6O[C@H](CO[C@@H]7OC[C@H](O)[C@H](O)[C@H]7O[C@@H]7OC[C@@H](O)[C@H](O)[C@H]7O)[C@@H](O)[C@H](O)[C@H]6O)C(C)(C)[C@@H]5CC[C@]43C)[C@@H]2C1 [PITHEDULOSIDE C] | inactive | inactive | inactive | inactive | 6.9 | 8.6 | 10.1 | 9 |
| CC1(C)CC[C@]2(C(=O)O)[C@H](O)C[C@]3(C)C(=CC[C@@H]4[C@@]5(C)CC[C@H](O[C@@H]6O[C@H](CO[C@@H]7OC[C@H](O)[C@H](O)[C@H]7O[C@@H]7OC[C@@H](O)[C@H](O)[C@H]7O)[C@@H](O)[C@H](O)[C@H]6O[C@@H]6O[C@H](CO)[C@@H](O)[C@H](O)[C@H]6O)C(C)(C)[C@@H]5CC[C@]43C)[C@@H]2C1 | – | – | – | – | > 20 | > 20 | > 20 | > 20 |
| CC1(C)CC[C@]2(C(=O)O)CC[C@]3(C)C(=CC[C@@H]4[C@@]5(C)CC[C@H](O[C@@H]6O[C@H](CO[C@@H]7OC[C@H](O)[C@H](O)[C@H]7O[C@@H]7OC[C@H](O)[C@H](O)[C@H]7O)[C@@H](O)[C@H](O)[C@H]6O)C(C)(C)[C@@H]5CC[C@]43C)[C@@H]2C1 | inactive | inactive | inactive | inactive | 6.3 | 8.1 | 11.5 | 8.2 |
| CC(=O)N[C@H]1[C@H](O[C@H]2CC[C@]3(C)[C@H]4CC=C5[C@@H]6CC(C)(C)[C@@H]7C[C@]6(C(=O)O7)[C@H](O)C[C@@]5(C)[C@]4(C)CC[C@H]3C2(C)C)O[C@H](CO[C@@H]2OC[C@H](O)[C@H](O)[C@H]2O[C@@H]2OC[C@@H](O)[C@H](O)[C@H]2O)[C@@H](O)[C@@H]1O [PROSAPOGENIN 4] | – | – | – | – | > 20 | > 20 | > 20 | > 20 |
| CC(=O)N[C@H]1[C@H](O[C@H]2CC[C@]3(C)[C@H]4CC=C5[C@@H]6CC(C)(C)[C@@H]7C[C@]6(C(=O)O7)[C@H](O)C[C@@]5(C)[C@]4(C)CC[C@H]3C2(C)C)O[C@H](CO[C@@H]2OC[C@H](O)[C@H](O)[C@H]2O[C@@H]2OC[C@H](O)[C@H](O)[C@H]2O)[C@@H](O)[C@@H]1O | – | – | – | – | > 20 | > 20 | > 20 | > 20 |
